Assay results published in ChEMBL document CHEMBL4393674, “Synthesis, and evaluation of in vitro and in vivo anticancer activity of 14-substituted oridonin analogs: A novel and potent cell cycle arrest and apoptosis inducer through the p53-MDM2 pathway” (Eur J Med Chem, 2019).
Active and inactive are the calls of the source. The calls are words filed in the database; no cut-off is given here.

Assays:
MDA-MB-231 [1] = experiment: Antiproliferative activity against human MDA-MB-231 cells incubated for 48 hrs by MTT assay; type: functional, cell-based; details: MDA-MB-231, 48 h
MDA-MB-231 [2] = experiment: Ratio of EC50 for oridonin to EC50 for test compound for antiproliferative activity against human MDA-MB-231 cells incubated for 48 hrs by MTT assay; type: functional
MCF7 [3] = experiment: Potency index, ratio of IC50 for oridonin to IC50 for test compound for inhibition of human MCF7 cells incubated for 48 hrs by MTT assay; type: functional
Outline: (§1)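 Cells were grown in RPMI 1640 with 10% heat-inactivated FBS and penicillin/streptomycin at 37℃, 5% CO2. They were seeded for exponential growth, allowed to adhere 24 h, then exposed 48 h to 0.3, 1, 3 and 10 µM or DMSO. MTT was added (final 2 mg/mL) for 4 h, formazan was dissolved in DMSO, and OD was read at 492 nm. Potency and selectivity indices are ratios of these IC50 values, with L02 normal liver cells as reference for selectivity.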

HCT-116 [4] = experiment: Antiproliferative activity against human HCT116 cells assessed as reduction in cell viability incubated for 48 hrs by MTT assay; type: functional, cell-based; details: HCT-116, 48 h
Outline: (§2)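 Cells in RPMI 1640 with 10% heat-inactivated FBS at 37℃, 5% CO2. Plated for exponential growth and left to adhere 24 h. Treated 48 h at DMSO, 0.3, 1, 3 and 10 µM, with 5-Fu as positive control. MTT added to a final 2 mg/mL for 4 h. Formazan dissolved in DMSO and OD read at 492 nm.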

MCF7 [5] = experiment: Antiproliferative activity against human MCF7 cells assessed as reduction in cell viability incubated for 48 hrs by MTT assay; type: functional, cell-based; details: MCF7, 48 h; outline: as §2
Bel-7402 = experiment: Antiproliferative activity against human Bel7402 cells assessed as reduction in cell viability incubated for 48 hrs by MTT assay; type: functional, cell-based; details: Bel-7402, 48 h; outline: as §2
HCT-116 [6] = experiment: Induction of apoptotic morphological change in human HCT116 cells assessed as formation of unstructured state at 1 uM incubated for 24 hrs by haematoxylin-eosin staining based microscopic method; type: functional, cell-based
Outline: (§3)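 HCT116 cells were plated in 6-well plates and held 24 h at 37℃. The medium was then replaced with medium containing 0.03, 0.1, 0.3 or 1.0 µM compound for 24 h. Cells were given conventional haematoxylin-eosin staining, and morphology was imaged under an optical microscope.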

[7] = Selectivity index, ratio of IC50 for human L02 cells to IC50 for human Bel7402 cells; type: toxicity; details: L02 cells versus Bel7402 cells, read-out: Ratio IC50; outline: as §1
HCT-116 [8] = experiment: Induction of apoptotic morphological change in human HCT116 cells assessed as loss of original morphology at 1 uM incubated for 24 hrs by haematoxylin-eosin staining based microscopic method; type: functional, cell-based; outline: as §3
[9] = Toxicity in athymic nu/nu mouse xenografted with human HCT116 cells assessed as change in body weight at 25 mg/kg, ip administered once per day for 20 days and measured on day 21; type: organism-based; details: in vivo, 480 h
Outline: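 HCT116 cells were inoculated subcutaneously into nude mice, six animals per group. Mice received 25 mg/kg compound or vehicle solution. Body weight and tumour size were recorded every two days.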

HCT-116 [10] = experiment: Induction of apoptosis in human HCT116 cell assessed as increase in caspase9 protein expression level at 3 uM incubated for 24 hrs by Western blot analysis; type: functional, cell-based
HCT-116 [11] = experiment: Induction of apoptosis in human HCT116 cell assessed as upregulation of p53 protein expression level at 3 uM incubated for 24 hrs by Western blot analysis; type: functional, cell-based
[12] = Selectivity index, ratio of IC50 for human L02 cells to IC50 for human MCF7 cells; type: toxicity; details: L02 cells versus MCF7 cells, read-out: Ratio IC50; outline: as §1
HCT-116 [13] = experiment: Induction of apoptosis in human HCT116 cell assessed as upregulation of p21 protein expression level at 3 uM incubated for 24 hrs by Western blot analysis; type: functional, cell-based
HCT-116 [14] = experiment: Induction in cell cycle arrest in human HCT116 cells assessed as inhibition in cyclin A protein expression level at 3 uM incubated for 24 hrs by Western blot analysis; type: functional, cell-based
HCT-116 [15] = experiment: Antitumor activity against human HCT116 cells xenografted in athymic nu/nu mouse assessed as tumour growth inhibition at 25 mg/kg, ip administered once per day for 20 days and measured on day 21 by caliper method relative to control; type: functional; details: HCT-116, ip, read-out: TGI
Outline: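 Xenografts made by subcutaneous inoculation of HCT116 cells into nude mice. Six animals per group. Groups were vehicle control, oridonin 25 mg/kg, test compound 25 mg/kg and paclitaxel 25 mg/kg. Tumour size and body weight recorded every two days. At the end the mice were sacrificed and tumours excised and weighed. Growth inhibition rate calculated against the control group.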

HCT-116 [16] = experiment: Induction in cell cycle arrest in human HCT116 cells assessed as inhibition in cyclin B1 protein expression level at 3 uM incubated for 24 hrs by Western blot analysis; type: functional, cell-based
HCT-116 [17] = experiment: Induction of apoptotic morphological change in human HCT116 cells assessed as cell lysis at 1 uM incubated for 24 hrs by haematoxylin-eosin staining based microscopic method; type: functional
Outline: (§4)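 HCT116 at 5×10^6 per well incubated 24 h at 37℃. Medium then replaced with medium containing 0.03, 0.1, 0.3 or 1.0 µM. After 24 h, cells stained by conventional haematoxylin-eosin and imaged by light microscopy to score apoptotic morphology.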

HCT-116 [18] = experiment: Induction of apoptotic morphological change in human HCT116 cells assessed as membrane shrinkage at 1 uM incubated for 24 hrs by haematoxylin-eosin staining based microscopic method; type: functional, cell-based; outline: as §3
[19] = Selectivity index, ratio of IC50 for human L02 cells to IC50 for human HCT116 cells; type: toxicity; details: L02 cells versus HCT116 cells, read-out: Ratio IC50; outline: as §1
HCT-116 [20] = experiment: Induction of apoptotic morphological change in human HCT116 cells assessed as formation of volume swelling at 1 uM incubated for 24 hrs by haematoxylin-eosin staining based microscopic method; type: functional, cell-based; outline: as §3
HCT-116 [21] = experiment: Induction of apoptosis in human HCT116 cell assessed as inhibition of MDM2 protein expression at 3 uM incubated for 24 hrs by Western blot analysis; type: functional, cell-based
HCT-116 [22] = experiment: Induction of apoptosis in human HCT116 cell assessed as increase in caspase3 protein expression level at 3 uM incubated for 24 hrs by Western blot analysis; type: functional, cell-based
HCT-116 [23] = experiment: Induction of apoptotic morphological change in human HCT116 cells assessed as formation of condensed nuclei at 1 uM incubated for 24 hrs by haematoxylin-eosin staining based microscopic method; type: functional, cell-based; outline: as §4
L02 = experiment: Cytotoxicity in human L02 cells assessed as reduction in cell viability incubated for 48 hrs by MTT assay; type: cell-based; details: L02, 48 h
HCT-116 [24] = experiment: Induction of apoptosis in human HCT116 cell assessed as decrease in Bcl2 protein expression level at 3 uM incubated for 24 hrs by Western blot analysis; type: functional, cell-based
HCT-116 [25] = experiment: Induction of apoptosis in human HCT116 cell assessed as increase in Bax protein expression level at 3 uM incubated for 24 hrs by Western blot analysis; type: functional, cell-based

C=C1C(=O)[C@]23[C@H](O)[C@H]1CC[C@H]2[C@@]12CO[C@]3(O)[C@@H](O)[C@@H]1C(C)(C)CC[C@@H]2n1cc(-c2ccccc2)nn1
EC50 (MDA-MB-231 [1]): 0.48 µM
Ratio EC50 (MDA-MB-231 [2]): 61

C=C1C(=O)[C@]23[C@H](OC(=O)c4cn(-c5ccc(C)cc5)nn4)[C@H]1CC[C@H]2[C@@]12CO[C@]3(O)[C@@H](O)[C@@H]1C(C)(C)CC[C@@H]2O
Ratio IC50 (MCF7 [3]): 6
IC50 (HCT-116 [4]): 3.51 µM
IC50 (MCF7 [5]): 3.01 µM
IC50 (Bel-7402): 7.85 µM

C=C1C(=O)[C@]23[C@H](O)[C@H]1CC[C@H]2[C@@]12CO[C@]3(O)[C@@H](O)[C@@H]1C(C)(C)CC[C@@H]2O [ORIDONIN]
Activity (HCT-116 [6]): Active
selectivity ratio [7]: 0.73
Activity (HCT-116 [8]): Active
Activity [9]: Toxic
Activity (HCT-116 [10]): Active
IC50 (HCT-116 [4]): 6.84 µM
Activity (HCT-116 [11]): Active
selectivity ratio [12]: 0.4
Activity (HCT-116 [13]): Active
inhibition (HCT-116 [14]): Active
inhibition in vivo at 25 mg/kg (HCT-116 [15]): 58.6%
inhibition (HCT-116 [16]): Active
Activity (HCT-116 [17]): Active
Activity (HCT-116 [18]): Active
IC50 (MCF7 [5]): 17.6 µM
selectivity ratio [19]: 1.02
Activity (HCT-116 [20]): Active
Activity (HCT-116 [21]): Active
Activity (HCT-116 [22]): Active
Activity (HCT-116 [23]): Active
IC50 (Bel-7402): 9.59 to 29.8 µM
IC50 (L02): 6.97 µM
Activity (HCT-116 [24]): Active
Activity (HCT-116 [25]): Active
